Rows were chosen to be rich in hits. Some 5.5% of all compounds tested hit in one or more screens of this group.
HePTP inhibitor – human HePTP phosphatase inhibition | P35236 | recombinant HePTP phosphatase activity, OD absorbance | inhibition, % at 20 µM | 0.64% of 110,000 active; in the data active = inhibition above about 50%;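 also: plate controls were vehicle for no effect and reference inhibitor for full effect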
Target sequence (P35236 whole entry, looked up): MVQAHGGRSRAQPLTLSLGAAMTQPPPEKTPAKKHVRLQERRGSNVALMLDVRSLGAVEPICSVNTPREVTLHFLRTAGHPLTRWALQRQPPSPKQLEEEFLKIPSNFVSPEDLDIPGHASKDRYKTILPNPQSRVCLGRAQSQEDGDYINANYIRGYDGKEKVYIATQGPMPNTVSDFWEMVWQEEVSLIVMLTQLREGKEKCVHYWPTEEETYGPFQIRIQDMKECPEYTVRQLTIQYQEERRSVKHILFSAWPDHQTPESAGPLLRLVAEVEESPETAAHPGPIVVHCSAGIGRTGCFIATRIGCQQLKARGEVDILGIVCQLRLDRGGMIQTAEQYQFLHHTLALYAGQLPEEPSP
Ecoli WT expand – growth inhibitors of E. coli BW25113 wild type. OD600 absorbance. growth inhibition, % at 100 µM. 0.15% of 98,000 active. AID 710;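 active = growth inhibition above about 50% at one test dose, limit read from the data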;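 also: growth measured after 20 h incubation at 37 °C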
PostGolgi yeast – growth inhibition of a yeast mutant, post-Golgi transport screen; post-Golgi transport phenotypic cell assay; inhibition, % at 10 µM; 0.9% of 98,000 active;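 also: yeast cells grown in 1536-well plates; yeast grown about 18 h at 30C before absorbance read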
Ecoli tolC – blocks growth of E. coli BW25113 tolC mutant. growth inhibition, % at 10 µM (by protocol). OD615. 2.2% of 65,000 active;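 active = growth inhibition at or above a cutoff equal to the mean over every tested compound plus 3 SD, cut at about 60% in these data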;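 also: growth measured after 20 h incubation at 37 °C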
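test system = E. coli BW25113 ΔtolC::kan bacteria | medium = LB with kanamycin 50 µg/mL | signal = OD at 615 nm | schedule = 37 °C, 20 h exposure | evaluation = % inhibition of E. coli growth | compound dosing = one dose of 10 µM final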
PLAP act – activates human placental alkaline phosphatase. activation fold at 20 µM. 1.2% of 96,000 active. purified PLAP enzyme, luminescent substrate read-out; active compounds read high. P05187; in the data active = activation fold above about 2
PostGolgi ctrl – yeast control strain growth, post-Golgi counter-screen | efflux-deficient yeast background strain, growth absorbance A615, 16 h | inhibition, % at 10 µM | 5% of 98,000 active | AID 738
* = called active by the depositor; / = no result given. Rule as the data show it, unless noted: active = inhibition above about 30%; inactive = the rest.

SMILES	HePTP inhibitor	Ecoli WT expand	PostGolgi yeast	Ecoli tolC	PLAP act	PostGolgi ctrl
CCOC(=O)c1cnc(-n2nc(C)cc2C)nc1NCCc1ccccc1	5.3	2.0	6.5	100.0*	1.8	39.5*
Fc1ccc(Cn2nnc(-c3ccc(CN4CCOCC4)cc3)n2)cc1	-6.4	21.0	89.3*	35.6	1.4	30.5*
O=[N+]([O-])c1ccc(CNCC2(c3ccccc3)CCCC2)cc1	3.2	/	/	/	/	/
CC(C)COc1ccc(C(=O)Nc2cc(Cl)ccc2Cl)cc1	-1.0	/	/	/	/	/
O=C(CN1CCOCC1)NCC12CC3CC(CC(C3)C1)C2	1.8	-2.0	0.8	-2.3	1	36.7*
O=C(Cc1ccc(Cl)cc1)NNC(=O)c1cccnc1	-4.7	/	/	/	/	/
CC(C)N1C(=O)/C(=C/c2cccc([N+](=O)[O-])c2)SC1=S	10.6	/	/	/	/	/
CCCC(=O)NNc1nc2c(c(=O)n1-c1ccccc1)C1(CCCCC1)Cc1ccccc1-2	-10.1	/	/	/	/	/
COc1ccc(NC(=O)c2ccccc2O)cc1Cl	3.5	/	/	/	/	/
Brc1ccc(-c2nc3ncccn3c2NC2CCCCC2)o1	/	-3.0	4.2	/	1.3	45.4*
Cc1nc(-c2cccc(NS(=O)(=O)c3ccc4ccccc4c3)c2)cs1	/	-22.0	8.4	/	1.3	39.0*
NS(=O)(=O)c1ccc(NC(=O)C2COc3ccccc3O2)cc1 (stereo not given)	/	11.0	10.6	/	1.1	3.9
Cc1ccc(/C=C(\C#N)c2nc(-c3ccc([N+](=O)[O-])cc3)cs2)o1	8.0	/	/	/	/	/
O=C(Cc1c(F)cccc1Cl)Nc1ccncc1	12.9	10.0	37.0*	-2.9	0.9	25.1
O=C(N/N=C/c1c[nH]c2ccc(Br)cc12)c1ccn(Cc2ccc(Cl)cc2)n1	/	-8.0	3.3	/	1	56.5*
Cc1ccc(C2C=C(c3ccccc3OC(F)F)Nc3ncnn32)cc1 (stereo not given)	1.8	-4.0	0.5	54.4	1.4	21.7
COC(=O)NCC(c1cccnc1)N1CCN(c2ccccc2F)CC1 (stereo not given)	2.5	6.0	-0.2	-4.1	/	2.3
CCc1c(C)sc(NC(=O)CCc2ccc(OC)cc2)c1C(=O)OC	103.7*	/	/	/	/	/
Clc1ccc(OCCCN2CCCC2)cc1	7.5	/	/	/	/	/
Cc1oc(-c2cccc(Cl)c2)nc1CN1CCC(C(=O)NCCCN2CCCC2=O)CC1	3.6	7.0	1.2	-5.0	1.6	8.5
COc1cccc(-c2cc(C(=O)N3CCCc4ccccc43)no2)c1	13.0	-9.0	0.9	54.6	1.2	35.2*
O=C1NC(=S)N(c2ccccc2F)C(=O)/C1=C/c1ccc(I)o1	103.5*	/	/	/	/	/
Cc1cc(Cl)ccc1OCC(=O)Nc1ccccc1N1CCOCC1	2.9	-19.0	-4.6	86.2*	1.3	23.5
CCn1nc(NS(=O)(=O)c2ccccc2)c2cc3cccc(C)c3nc21	3.8	-1.0	4.7	30.9	1	1.9
CC(C)(CO)N=Cc1ccc(Cl)cc1	2.0	/	/	/	/	/
SMILES	HePTP inhibitor	Ecoli WT expand	PostGolgi yeast	Ecoli tolC	PLAP act	PostGolgi ctrl
Cc1ccccc1S(=O)(=O)Cc1ccc(C(=O)N2CC(C)CC(C)C2)o1 (stereo not given)	3.7	2.0	7.8	19.0	1.2	19.4
COc1cccc(/C=N/NC(=O)c2cc(C34CC5CC(CC(C5)C3)C4)[nH]n2)c1	-2.8	-7.0	-2.6	/	1.6	66.1*
CN1CCN(C(=O)c2ccccc2Oc2ccccc2)CC1	4.3	/	/	/	/	/
CCOC(=O)c1oc2c(c1C)C(Cl)=C(C=O)CC2	8.9	/	/	/	/	/
COc1ccc(OCCCC(=O)N2CCCc3ccccc32)cc1	4.1	4.0	-5.8	32.5	1.3	33.9*
Brc1ccc2ncnc(Nc3ccc4c(c3)OCCO4)c2c1	11.2	/	/	/	/	/
Cc1onc(-c2c(F)cccc2Cl)c1C(=O)NCC1COc2ccccc2O1 (stereo not given)	0.3	4.0	5.3	28.5	0.9	36.5*
CNC(=O)C(=O)Nc1ccc2c(c1)OCO2	-4.5	/	/	/	/	/
O=C(Nc1ccccc1C(=O)NC(Cc1c[nH]c2ccccc12)C(=O)O)c1ccco1 (stereo not given)	1.5	8.0	2.8	9.7	1.5	-10.2
Cc1ccc(NC(=O)c2ccncc2)cc1	1.2	/	/	/	/	/
CCc1ccc(/C=N/NC(=O)c2cc(C3CC3)nc3ccccc23)s1	/	-13.0	10.7	/	1	32.0*
COc1cccc(N=Nc2c(=O)[nH]n3c(=O)cc(C)[nH]c23)c1	/	-4.0	5.5	/	2*	5.1
Cc1cc(C)nc(-n2nc(C)c(Sc3ccc(F)cc3)c2N)n1	-3.3	2.0	1.7	47.1	1.2	51.2*
COC(=O)c1c(C(=O)OC)c2ccncn2c1Cl	5.7	-6.0	4.1	-24.2	2.4*	-8.3
O=C1OC(c2ccc(Oc3ccccc3)cc2)=C/C1=C/c1ccco1	101.4*	/	/	/	/	/
COc1ccc2c(c1)OCC/C2=N/OC(=O)c1ccccc1SC	4.8	/	/	/	/	/
Cc1ccc(N(C(=O)Nc2ccccc2)C2C=CS(=O)(=O)C2)cc1C (stereo not given)	6.6	/	/	/	/	/
Cc1ccccc1Cn1ccc(NC(=O)c2cnn3c(C(F)(F)F)cc(-c4ccco4)nc23)n1	7.0	-10.0	-0.7	21.9	0.9	32.7*
Cc1ccc(N2CCN(S(=O)(=O)N3CCCCCC3)CC2)cc1Cl	/	-3.0	31.1*	/	0.8	-0.4
CCOc1ccccc1NS(=O)(=O)c1ccc(OC)cc1	6.6	/	/	/	/	/
Cc1sc2ncnc(NCC3(N4CCOCC4)CCCCC3)c2c1C	/	-6.0	31.5*	/	1.5	33.3*
C=CCn1c(-c2nonc2NC(C)=O)nc2ccccc21	3.3	/	/	/	/	/
COc1ccc(CNC(=O)Cc2ccc(Cl)cc2)cc1	4.0	/	/	/	/	/
COc1cccc(-c2cc(C(=O)N3CC4(C)CC3CC(C)(C)C4)no2)c1 (stereo not given)	2.0	-9.0	-1.9	79.8*	0.9	20.5
CC(C)(CO)NCc1ccccc1OCC(=O)Nc1ccccc1	3.7	-7.0	-7.0	-11.9	0.9	31.8*
CC(=O)c1c(C)nn2c3ccccc3n(CCN3CCCCC3)c12	2.6	/	/	/	/	/
CCOC(=O)c1c(N)sc(C(O)(C(F)(F)F)C(F)(F)F)c1-c1ccc(F)cc1	/	20.0	1.9	/	1.3	16.0
COC(=O)c1cc(=O)n(Cc2cccs2)c(=NCc2cccs2)s1	-0.4	-11.0	9.5	-8.4	1	31.3*
O=C(NCc1ccco1)c1cnn2c1NC(c1ccc(Br)cc1)CC2C(F)(F)F (stereo not given)	-9.1	3.0	-3.2	67.5*	1.4	37.5*
CCOc1ccc2c(=O)c(Oc3ccccc3OCC)coc2c1	/	5.0	-1.1	/	1.1	-2.8

Source: PubChem BioAssay
